We go through twelve compounds from ChEMBL document CHEMBL4371094, “Secondary Metabolites from the Fungus Dictyosporium sp. and Their MALT1 Inhibitory Activities” (J Nat Prod, 2019).

The structures appear in SMILES notation. pIC50: −log10 of the molar value. Active and inactive are the calls of the source. No cut-off for these calls is given here.

For the first experiment, the target named is T1, Mucosa-associated lymphoid tissue lymphoma translocation protein 1 (Homo sapiens) (UniProt Q9UDY8).
T1 sequence (whole entry): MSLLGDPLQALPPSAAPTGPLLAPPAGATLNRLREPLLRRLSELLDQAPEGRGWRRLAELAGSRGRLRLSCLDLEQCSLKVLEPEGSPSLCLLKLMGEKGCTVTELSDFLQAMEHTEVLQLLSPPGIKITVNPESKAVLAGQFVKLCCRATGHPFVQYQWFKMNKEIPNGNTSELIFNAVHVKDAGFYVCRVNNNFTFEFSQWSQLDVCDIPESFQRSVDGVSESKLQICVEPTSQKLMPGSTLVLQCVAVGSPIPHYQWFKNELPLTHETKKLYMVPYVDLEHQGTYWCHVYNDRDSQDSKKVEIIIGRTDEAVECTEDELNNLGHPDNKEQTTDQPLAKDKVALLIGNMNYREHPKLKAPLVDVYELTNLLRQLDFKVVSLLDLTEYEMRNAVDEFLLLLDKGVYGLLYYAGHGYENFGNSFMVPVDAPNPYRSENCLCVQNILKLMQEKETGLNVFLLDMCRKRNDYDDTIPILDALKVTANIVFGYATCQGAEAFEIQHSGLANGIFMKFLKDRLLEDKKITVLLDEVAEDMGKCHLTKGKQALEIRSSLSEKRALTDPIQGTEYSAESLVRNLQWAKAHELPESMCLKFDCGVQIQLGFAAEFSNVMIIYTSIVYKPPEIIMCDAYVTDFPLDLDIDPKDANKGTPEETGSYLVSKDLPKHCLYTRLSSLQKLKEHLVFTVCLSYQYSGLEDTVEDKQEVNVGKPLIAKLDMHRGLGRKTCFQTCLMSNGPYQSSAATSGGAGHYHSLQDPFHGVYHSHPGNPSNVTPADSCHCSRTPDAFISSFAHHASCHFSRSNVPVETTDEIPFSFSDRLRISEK
The experiment in a line: Inhibition of full-length human GST-tagged MALT1 isoform A (824 residues) expressed in Escherichia coli at >100 uM in presence of AMC after 1 hr by fluorescence assay.
For `COC(=O)C1=CC=COc2oc3cc(C)cc(O)c3c(=O)c21`, the inhibition result is “Active”.
Still for that read-out and setting: the result for `COC(=O)C1=CC(C)=COc2oc3cccc(O)c3c(=O)c21` reads “Active”.

The target in another experiment is T2, Mucosa-associated lymphoid tissue lymphoma translocation protein 1 (Homo sapiens, UniProt Q9UDY8).
T2 sequence (Q9UDY8 whole entry): T1 sequence (whole entry)
The experiment is described as follows: Inhibition of full-length human GST-tagged MALT1 isoform A (824 residues) expressed in Escherichia coli using Ac-LRSR-MCA as substrate after 1 hr by fluorescence assay. The method in brief: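 Recombinant MALT1-GST, 25 nM final, in buffer of 50 mM Tris HCl pH 7.5, 0.05% CHAPS, 1 mM DTT, 0.1 mM EGTA, 0.8 M sodium citrate. Started by adding 150 μM Ac-LRSR-MCA with compound (0−250 μM). 37 °C for 1 h, quenched with equal volume 0.2% SDS, AMC fluorescence read at ex 342/em 441 nm in quadruplicate. Prequenched background subtracted, normalized to vehicle control.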
What is called pIC50 is −log10 of the IC50, conventionally taken in molar units. The low end stands for a high IC50, the high end for a low IC50. `CC(C)[C@H](NC(=O)OCc1ccccc1)C(=O)N[C@@H](CCCNC(=N)N)C(=O)N1CCC[C@H]1C(=O)N[C@@H](CCCNC(=N)N)C(=O)CF`: the negative-log IC50 (pIC50) was 7.80.
Take `COC(=O)C1=CC=COc2oc3cc(C)cc(O)c3c(=O)c21`: the negative-log IC50 (pIC50) was 4.29.
For the compound `COC(=O)C1=CC(C)=COc2oc3cccc(O)c3c(=O)c21`, the pIC50 was 4.49.

Another experiment concerns the target T1, Mucosa-associated lymphoid tissue lymphoma translocation protein 1 (Homo sapiens). The experiment in a line: Inhibition of full-length human GST-tagged MALT1 isoform A (824 residues) expressed in Escherichia coli at 100 uM using Ac-LRSR-MCA as substrate after 1 hr by fluorescence assay.
Consider `COC(=O)c1cccc2oc3cc(C)cc(O)c3c(=O)c12`, for which the inhibition entry is “inactive”.
In the case of `CCc1c(OC)cc2c(c1O)C(=O)CC[C@@H]2O`, the inhibition entry is “inactive”.
In the case of `COc1c(C)cc(O)c2c1[C@H](O)[C@]1(C(=O)C(CC=C(C)C)=CC[C@H]1O)C2=O`, the inhibition entry was “inactive”.
On the same count and under the same terms, the result for `Cc1cc(CO)c2c(=O)c3c(O)cccc3oc2c1` reads “inactive”.
For the compound `Cc1cc([C@@H]2C[C@H](O)C(=O)O2)c2c(=O)c3c(O)cccc3oc2c1`, the inhibition entry is “inactive”.
`COC(=O)c1cc(C)c(O)c2oc3cccc(O)c3c(=O)c12`: the inhibition result is “inactive”.
For `COC(=O)c1cc(O)cc2oc3cc(C)cc(O)c3c(=O)c12`, the inhibition entry is “inactive”.
For the compound `COc1cc2c(c(O)c1[C@H](C)O)C(=O)CC[C@@H]2O`, the inhibition result was “inactive”.
Still for that read-out and setting: the result for `CCc1c(OC)cc2c(c1O)C(=O)CC[C@@]21C[C@@H](O)C(=O)O1` reads “inactive”.
